Assay outcomes (PubChem BioAssay)
Pyk2 oligo antag = Pyk2 (human) oligomerization antagonism. Q14289. Q293 cells, Pyk2 FERM NanoBiT luminescence; hits give low values. z-score (the deposit names both 25 µM and 10 µM). 99,000 tested, 0.83% active. AID 1347419;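 active = Z-score of -3 or lower, scaled per plate to the spread of control and sample wells; inactive = z-score above -3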;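 note: negative z-score means lost luminescence so less FERM oligomerization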
H69AR inhibit = blocks growth of human H69AR lung tumor cells | viability, % at 10 µM | H69AR lung tumor viability, ATP luminescence, 72 h; hits give low values | 85,000 tested, 6% active;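 active = viability at or below 40%; inactive = viability above 40%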;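 note: multidrug resistant small cell line overexpressing MRP-1 efflux transporter; 100% = mean luminescence of untreated control wells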
HUVEC prolif 384 = blocks proliferation of human endothelial cells. AID 648. 86,000 tested, 1.1% active. viability, % at 10 µM (by protocol). HUVEC proliferation, CellTiter-Glo luminescence, 72 h; hits give low values;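 active = viability at or below 30%; inactive = viability above 30%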;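 note: 100% = median luminescence of DMSO-only cell control wells on each plate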
Jurkat tox 60K = reduces viability or proliferation of Jurkat cells; Jurkat E6.1 viability, ATP luminescence, 48 h; inhibition, % at 4 µM; 56,000 tested, 1.2% active;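 active = inhibition above the mean inhibition of all tested compounds plus 3 SD, cut at about 28% in these data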
Lung fibro prol = blocks proliferation of human lung fibroblasts; AID 719; 85,000 tested, 1.1% active; LL 47 human lung fibroblast viability, ATP luminescence; hits give low values; viability, % at 10 µM;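 active = viability at or below 50% in the single dose screen; inactive = viability above 50%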;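 note: compound exposure lasted 72 h before the ATP readout; 100% = median luminescence of untreated cell-only wells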
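Test system: LL 47 human lung fibroblasts / Quantity: 1,150 cells in each well / Medium: IMEM growth medium with 15% fetal bovine serum / Incubation: 72 h compound exposure at 37 °C after overnight plating / Detection: CellTiter-Glo luminescence measuring cellular ATP / Read-out: % viability versus median cells-only luminescence / Benchmarks: cell-only wells, no compound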
cytoskel mod = cytoskeleton assembly modification; HUVEC TNFa F-actin phalloidin imaging, high content; inhibition, % at 2 µM; 91,000 tested, 0.18% active; AID 836;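 active = inhibition above the batch mean plus 3 SD and confirmed as a hit by visual image inspection, cut at about 30% in these data, passing the limit was not always enough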
The depositor's hits bear a star; / = no result given. Hits are enriched below; roughly 6% of the tested compounds scored in any of these assays.

SMILES | Pyk2 oligo antag | H69AR inhibit | HUVEC prolif 384 | Jurkat tox 60K | Lung fibro prol | cytoskel mod
CCN(CC)CCNc1ncnc2c1sc1nc(N3CCOCC3)c3c(c12)CC(C)(C)SC3 | -0.66 | 2.6* | 7.2* | / | 2.6* | 4
O=C(c1cn(-c2ccccc2)nc1-c1cccs1)N1CCN(c2ccccc2)CC1 | 1 | 11* | 53 | / | 75 | 8
c1ccc(Cn2nnnc2C(c2ccccc2)N2CCN(c3nc4ccccc4s3)CC2)cc1 (centres undefined) | -4.1* | 80 | 121 | 0 | 95 | 21
O=C(Nc1nc(-c2ccccn2)cs1)c1ccc(S(=O)(=O)N2CCCCC2)cc1 | / | 42 | 33 | 54* | 48* | /
O=C(Nc1nccs1)c1ccc(S(=O)(=O)NCC2CCCCC2)cc1 | -2.1 | 51 | 77 | 37* | 97 | -19
COC(=O)c1ccc(NC(=O)COc2ccc(S(=O)(=O)N3CCCCC3)cc2)cc1 | -0.06 | 58 | 99 | / | 86 | 13
COc1cc2[nH]c(=O)n3nc(-c4ccccc4)nc3c2cc1OC | -1 | 46 | 87 | / | 112 | /
Cc1cccn2c(=O)c3cc(C(=O)N4CCN(c5ccccc5)CC4)n(C)c3nc12 | / | 95 | 62 | -4 | 97 | /
CCC(c1nnnn1Cc1ccco1)N(CCc1ccccc1)Cc1cc2cc(C)ccc2[nH]c1=O (centres undefined) | 0.48 | 22* | 76 | 2 | 88 | /
C=CCN1C(=O)C2(NNc3ccccc3O2)c2ccccc21 (centres undefined) | 1.7 | 13* | 23* | / | 76 | /
Cc1nc2sccn2c(=O)c1CCN1CCC(=C(c2ccccc2)c2ccc(F)cc2)CC1 | / | 65 | 87 | / | 99 | /
CN(C)c1ccc(C2C=C(c3ccc(Cl)cc3OC(F)F)Nc3ncnn32)cc1 (centres undefined) | -1.4 | 14* | 57 | 60* | 83 | /
Cc1nc2cc(NS(=O)(=O)c3c(C)c(C)cc(C)c3C)ccc2s1 | -3.8* | 51 | 98 | / | 88 | 2
COc1ccc(-c2cnc(N)nc2-c2ccc(OC)cc2O)cc1 | -3.1* | 49 | 89 | 9 | 103 | -6
CCCCC[n+]1ccn(-c2nc3ccccc3nc2[N-]S(=O)(=O)c2ccc(C)cc2)c1 | 0.17 | 76 | 100 | / | 98 | 7
CCCCN(C)S(=O)(=O)c1ccc(C(=O)Nc2nnc(CSC)o2)cc1 | -0.65 | / | / | 53* | / | 4
Cc1c(NC(=O)C(C)N2CC(C)OC(C)C2)c(=O)n(-c2ccccc2)n1C (centres undefined) | -0.7 | 95 | 100 | 8 | 96 | 20
O=C(NCc1ccco1)c1ccc(S(=O)(=O)N2CCCc3ccccc32)cc1 | -2.4 | 31* | 84 | -1 | 92 | 11
Cc1cc(C)nc(-n2nc(C)cc2NC(=O)CNC(C)c2ccccc2)n1 (centres undefined) | 0.39 | / | / | / | / | -8
CCOC(=O)c1ccc2nc(NC(=O)c3cccs3)sc2c1 | -1.9 | 38* | 75 | / | 88 | -18
O=c1/c(=C\c2cccnc2)sc2nc3ccccc3n12 | 0 | 73 | 84 | -3 | 103 | -5
CC(=O)Nc1nc(C)c(-c2csc(Nc3cccc([N+](=O)[O-])c3)n2)s1 | -2.7 | / | / | / | / | 5
CCCC[n+]1ccn(C2=C([O-])c3ccccc3C(=O)/C2=N\S(=O)(=O)c2ccccc2)c1 | -0.23 | 8.6* | 5.1* | / | 50 | 5
O=S1(=O)N=C(Nc2ccc(O)c(CN3CCCCC3)c2)c2ccccc21 | 0 | 33* | 100 | 1 | / | /
O=C(CSc1c2c(nc3cc(Cl)ccc13)CCCC2)NCc1ccco1 | 0.04 | 2.2* | 76 | / | 76 | 17
SMILES | Pyk2 oligo antag | H69AR inhibit | HUVEC prolif 384 | Jurkat tox 60K | Lung fibro prol | cytoskel mod
COc1ccc(-c2nc(N)ncc2Oc2ccccc2Br)c(O)c1 | -2.7 | 38* | 92 | 12 | 84 | 4
COCCn1c(SCC(=O)Nc2ccc(NC(=O)c3ccco3)c(OC)c2)nc2ccccc2c1=O | -0.6 | 31* | 32 | / | 93 | /
O=C(CSc1nc(-c2ccco2)cc(C(F)(F)F)n1)NCCc1ccccc1 | 2.2 | 79 | 100 | -6 | 96 | -1
CCOC(=O)C1=C(CSc2nc(-c3ccccc3)ccc2C#N)OC(N)=C(C#N)C1c1ccc(OC)cc1 (centres undefined) | -1.5 | 87 | 92 | / | 102 | 28
O=C(NCCSCc1c(F)cccc1Cl)c1ccc(CN2CCOCC2)cc1 | 0.41 | / | / | / | / | /
CCOc1cc(CNc2ccc3c(c2)OCCO3)cc(Br)c1OC | -1 | / | / | / | / | 39*
CCN(CC)c1cc(CS(=O)c2ccccc2)nc(-c2ccccc2)n1 (centres undefined) | -0.85 | / | / | / | / | /
COCCNC(=O)Cn1c(=O)n(Cc2ccc(C(=O)NCc3ccco3)cc2)c(=O)c2ccccc21 | / | 88 | 99 | 9 | 104 | /
COc1ccc(-c2c3c(nc4sc5c(Cl)nc(C)nc5c24)CCC3)cc1 | 0.53 | / | / | / | / | 2
Oc1ccccc1-c1n[nH]c(=S)n1Cc1ccco1 | -0.32 | 82 | 84 | / | 95 | -12
